From paper PMC4723301 (Experimental biology and medicine (Maywood, N.J.), 2015)

Key:
Cyp 2C9 = Cyp 2C9 (Homo sapiens, UniProt P11712); conditions: 24 h, 10 μM
hepatocytes [1] = experiment: Apoptosis, cytochrome C biosensor in sentinel hepatocytes; assay type: cell-based, human; conditions: for Effect on hepatocellular apoptosis biosensor: 600 μM caffeine, 28 days
LX-2 stellate cells = experiment: LX-2 stellate cell migration in SQL-SAL; assay type: cell-based, human; conditions: 30 nM methotrexate, days 4 and 7, vs vehicle control (p ≤ 0.05)
[2] = tested on: human alpha- smooth muscle actin (alpha-SMA); experiment: Indirect immunofluorescence of alpha-SMA in SQL-SAL; assay type: cell-based
Summary of the method: (§1)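 Human liver model in a perfused microfluidic device: primary hepatocytes, EA.hy926, U937 and LX-2 cells, with the LX-2 cells in collagen. The LX-2 cells are transduced with pLVX-IRES-mito-mKate2 for identification. Perfusion at 5 µL/h with HMM plus 100 nM dexamethasone at 37℃, 5% CO2; test compound in 1% DMSO. On day 21, paraformaldehyde-fixed and stained by indirect immunofluorescence. Value is the ratio of average cellular antibody intensity in stellate versus non-stellate cells; equal-variance t-test.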

[3] = tested on: collagen type 1, alpha 2 (COL1A2); experiment: Indirect immunofluorescence of COL1A2 in SQL-SAL; assay type: cell-based, human; conditions: 30nM methotrexate, day 21, relative to vehicle control (p ≤ 0.05)
Summary of the method: as §1

LX2 cultures = conditions: human
SQL-SAL [4] = experiment: Urea secretion in efflux media of SQL-SAL devices
SQL-SAL [5] = experiment: Albumin secretion in efflux media of SQL-SAL devices
SQL-SAL [6] = experiment: LDH leakage in efflux media of SQL-SAL devices; conditions: for Days with significant LDH release (p≤0.05): vs vehicle
SQL-SAL [7] = experiment: SQL-SAL toxicity testing, overall response; conditions: 28μM troglitazone, over 21 days
SQL-SAL [8] = conditions: human, 180 μM
[9] = Urea secretion in efflux media of SQL-SAL devices; conditions: human
hepatocytes [10] = experiment: Mitochondrial-targeted ROS biosensor in sentinel hepatocytes; assay type: cell-based, human; conditions: troglitazone, measured over 24 h
hepatocytes [11] = experiment: Bile; assay type: cell-based, human; conditions: 50 μM troglitazone, day 10 devices, 10-min intervals for 60 min, vs vehicle (1% DMSO)
[12] = Albumin secretion in efflux media of SQL-SAL devices; conditions: human
hepatocytes [13] = experiment: Hepatocyte area by HCA in SQL-SAL; conditions: 200 μM trovafloxacin (40 × Cmax) with 1 μg/mL LPS
[14] = 28 μM troglitazone versus caffeine control
[15] = 180 μM troglitazone, starting at day 1 of treatment

Cyp 2C9, sequence (P11712 whole entry): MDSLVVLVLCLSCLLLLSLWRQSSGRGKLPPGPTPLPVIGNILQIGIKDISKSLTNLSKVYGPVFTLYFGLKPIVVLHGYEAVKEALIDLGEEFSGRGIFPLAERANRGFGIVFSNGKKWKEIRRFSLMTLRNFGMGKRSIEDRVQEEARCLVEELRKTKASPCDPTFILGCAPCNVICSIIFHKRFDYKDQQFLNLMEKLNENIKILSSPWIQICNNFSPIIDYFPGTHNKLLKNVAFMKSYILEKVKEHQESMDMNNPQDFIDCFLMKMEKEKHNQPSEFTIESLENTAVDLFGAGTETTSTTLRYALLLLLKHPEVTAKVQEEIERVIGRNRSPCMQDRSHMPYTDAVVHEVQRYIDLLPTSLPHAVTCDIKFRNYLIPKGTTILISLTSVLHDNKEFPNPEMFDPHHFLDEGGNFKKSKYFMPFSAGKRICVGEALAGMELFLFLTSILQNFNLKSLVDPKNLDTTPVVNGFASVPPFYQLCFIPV

SMILES: O=C(O)Cc1ccccc1Nc1c(Cl)cccc1Cl [Diclofenac, diclofenac]
- Metabolite found in efflux media (AUC) (Cyp 2C9): 36943 ±28302

SMILES: Cn1c(=O)c2c(ncn2C)n(C)c1=O [caffeine]
- Effect on hepatocellular apoptosis biosensor (hepatocytes [1]): no appreciable effect
- Effect on hepatocellular apoptosis biosensor (hepatocytes [1]; listed as Caffeine): no significant effect

SMILES: CN(Cc1cnc2nc(N)nc(N)c2n1)c1ccc(C(=O)N[C@@H](CCC(=O)O)C(=O)O)cc1 [methotrexate]
- LX-2 stellate cells proximal to the hepatocyte layer (LX-2 stellate cells): significantly accumulate
- Expression of human alpha-SMA in LX-2 stellate cells ([2]; 30nM methotrexate, day 21, relative to vehicle control (p ≤ 0.05)): increased
- alpha-SMA expression in hepatocytes ([2]; methotrexate treatment): increased
- Expression of collagen, type 1, alpha 2 (COL1A2) in LX-2 stellate cells [3]: increased
- maximum tolerated concentration (LX2 cultures): 100 nM

SMILES: CS(=O)(=O)Nc1ccc([N+](=O)[O-])cc1Oc1ccccc1 [nimesulide]
- Change in urea (SQL-SAL [4]; 210 μM nimesulide (10 × Cmax)): decreases
- Apoptotic hepatocytes (hepatocytes [1]; 210 μM nimesulide (10 × Cmax)): rapid increase
- Change in albumin (SQL-SAL [5]; 210 μM nimesulide (10 × Cmax)): decreases
- Effect on LDH (SQL-SAL [6]; 210 μM nimesulide (10 × Cmax)): rapid release

SMILES: Cc1c(C)c2c(c(C)c1O)CCC(C)(COc1ccc(CC3SC(=O)NC3=O)cc1)O2 (stereo not shown) [troglitazone]
- Toxic response (SQL-SAL [7]): gradual and much delayed toxic response
- Acute toxicity produced within (SQL-SAL [8]): 2 to 4 days
- Change in urea (SQL-SAL [4]; [14]): gradual decrease
- Change in urea (SQL-SAL [4]; [15]): sharp decrease
- Days with significant decline in urea secretion (p ≤ 0.05) (SQL-SAL [4]; troglitazone 28 μM (4 × Cmax)): 4 to 28 days
- Days with significant decline in urea secretion (p ≤ 0.05) (SQL-SAL [4]; troglitazone 180μM (30 × Cmax)): 4 to 10 days
- half-life at 28 μM [9]: ~12 days
- half-life at 180 μM [9]: ~3 days
- ROS, mitochondrial-targeted ROS biosensor (hepatocytes [10]): increase in ROS
- CMFDA uptake and canalicular efflux (hepatocytes [11]): slower uptake and inhibition of efflux
- Induction of apoptosis (loss of mitochondrial cytochrome C biosensor intensity) began on day (hepatocytes [1]; 28 μM troglitazone): 10 days
- Induction of apoptosis (loss of mitochondrial cytochrome C biosensor intensity) began on day (hepatocytes [1]; 180 μM troglitazone): 1 days
- Days with significant levels (p ≤ 0.05) of apoptosis, cytochrome C biosensor (hepatocytes [1]; troglitazone 28 μM): 16 to 28 days
- Days with significant levels (p ≤ 0.05) of apoptosis, cytochrome C biosensor (hepatocytes [1]; troglitazone 180 μM): 1 to 15 days
- Change in albumin (SQL-SAL [5]; [14]): gradual decrease
- Change in albumin (SQL-SAL [5]; [15]): sharp decrease
- Days with significant decline in albumin secretion (p≤ 0.05) (SQL-SAL [5]; troglitazone 28 μM (4 × Cmax)): 18 to 28 days
- Days with significant decline in albumin secretion (p≤ 0.05) (SQL-SAL [5]; troglitazone 180μM (30 × Cmax)): 4 to 10 days
- half-life at 28 μM [12]: ~11 days
- half-life at 180 μM [12]: ~3 days
- Overt cytotoxicity, measured as LDH release, delayed until day (SQL-SAL [6]; 28 μM (4 × Cmax) troglitazone, continuous perfusion, vs 600 μM caffeine): 13 days
- Overt cytotoxicity, measured as LDH release, found on day (SQL-SAL [6]; 180 μM (30 × Cmax) troglitazone, continuous perfusion, vs 600 μM caffeine): 4 days
- Peak LDH release (SQL-SAL [6]; troglitazone 180nM (30 × Cmax)): ~4 days
- Days with significant LDH release (p≤0.05) (SQL-SAL [6]; troglitazone 180nM (30 × Cmax)): 4 to 6 days
- Peak LDH loss (SQL-SAL [6]; troglitazone 28 μM (4 × Cmax)): ~13 days
- Days with significant LDH release (p≤0.05) (SQL-SAL [6]; troglitazone 28 μM (4 × Cmax)): 13 to 15 days

SMILES: N[C@@H]1[C@H]2CN(c3nc4c(cc3F)c(=O)c(C(=O)O)cn4-c3ccc(F)cc3F)C[C@@H]12 [trovafloxacin]
- LDH leakage (SQL-SAL [6]; 200 μM (40 × Cmax) trovafloxacin co-incubated with 1 μg/mL LPS, 3 and 5 days): Increased LDH leakage
- Change in hepatocyte area (hepatocytes [13]): decrease in hepatocyte area
